Test results published in ChEMBL document CHEMBL1132098, “2,7-diazabicyclo[3.3.0]octanes as novel h5-HT receptor agonists” (Bioorg Med Chem Lett, 1999).

Columns and labels:
[1] = biological target: T1, 5-hydroxytryptamine receptor 1D (Homo sapiens, UniProt P28221); experiment: Measurement of agonist induced [35S]GTP-gamma-S, binding in CHO cells stably transfected with 5-hydroxytryptamine 1D receptor; type: functional, cell-based
In short: (§1)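 Agonist-induced [35S]GTPγS binding measured in CHO cells stably transfected with the human 5-HT1D receptor. Maximal effect expressed as % of the 5-HT maximum.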

[2] = biological target: Serotonin 1 receptors; 5-HT1B & 5-HT1D (Homo sapiens) (UniProt P28222+P28221); experiment: Selectivity ratio for h-5-HT 1B receptor to that of h5-HT 1D receptors.; type: protein assay
In short: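 Displacement of [3H]-5-HT binding at cloned human 5-HT1B and 5-HT1D receptors, with radioligand at roughly its KD for each receptor. Ratio obtained by dividing the mean IC50 values for the two receptors.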

[3] = biological target: T1, 5-hydroxytryptamine receptor 1D; experiment: Maximum stimulation of [35S]GTP-gamma-S, binding expressed relative to the maximal effect produced by the 5-HT; type: functional; in short: as §1
[4] = biological target: T1, 5-hydroxytryptamine receptor 1D; experiment: Ability to displace [3H]- -5-HT binding to cloned 5-hydroxytryptamine 1D receptor stably expressed in chinese hamster cells (CHO cells); type: cell-based
In short: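 Human 5-HT1D receptor cloned and stably expressed in CHO cells. Displacement of [3H]-5-HT binding, with radioligand at roughly its KD for the receptor. At least three independent experiments, each run in duplicate. IC50 reported as geometric mean with limits derived from the SEM.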

[5] = tested on: Rattus norvegicus; experiment: Drug concentration was measured in plasma samples originating from the hepatic portal vein (hpv) at 2 hr post administration; type: functional, organism-based
In short: (§2)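 Rats dosed orally at 3 mg/kg (5 mL/kg, aqueous formulation). Plasma taken from the hepatic portal vein and by cardiac puncture (systemic) at 0.5 and 2 h after dosing. Drug concentration reported in ng/mL.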

[6] = tested on: Rattus norvegicus; experiment: Drug concentration was measured in plasma samples originating from the hepatic portal vein (hpv) at 0.5 hr post administration; type: functional, organism-based; in short: as §2
[7] = tested on: Rattus norvegicus; experiment: Drug concentration was measured in plasma samples originating from the cardiac puncture (systemic) at 2 h post administration; type: functional, organism-based; in short: as §2
[8] = tested on: Rattus norvegicus; experiment: Drug concentration was measured in plasma samples originating from the cardiac puncture (systemic) at 0.5 hr post administration; type: functional, organism-based; in short: as §2
[9] = Acid dissociation constant was determined; type: ADME

T1 sequence (P28221 whole entry): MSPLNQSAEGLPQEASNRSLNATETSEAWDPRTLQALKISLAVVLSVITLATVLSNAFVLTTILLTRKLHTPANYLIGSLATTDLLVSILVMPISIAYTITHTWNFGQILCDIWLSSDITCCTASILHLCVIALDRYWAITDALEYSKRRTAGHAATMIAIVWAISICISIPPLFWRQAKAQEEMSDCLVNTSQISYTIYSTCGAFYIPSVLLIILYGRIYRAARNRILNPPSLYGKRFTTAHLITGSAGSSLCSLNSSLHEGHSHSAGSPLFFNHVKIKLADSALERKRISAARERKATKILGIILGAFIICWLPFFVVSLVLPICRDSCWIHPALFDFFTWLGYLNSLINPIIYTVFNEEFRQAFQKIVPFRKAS

Compound	EC50 [1] [nM]	Selectivity [2]	Efficacy [3]	IC50 [4] [nM]	Absorption [5] [ng/mL]	Absorption [6] [ng/mL]	Absorption [7] [ng/mL]	Absorption [8] [ng/mL]	pKa [9]
CN1[C@@H](Cc2c[nH]c3ccc(-n4cnnc4)cc23)C[C@@H]2CN(Cc3ccc(F)cc3)C[C@@H]21 (racemic)	2.9	13	88	0.8	–	–	–	–	–
c1ccc(CNC[C@@H]2CCN(CCc3c[nH]c4ccc(-n5cnnc5)cc34)C2)cc1	–	62	102	–	< 5	< 5	< 5	< 5	–
CN1[C@@H](Cc2c[nH]c3ccc(-n4cnnc4)cc23)C[C@@H]2CN(CCc3cccc(F)c3)C[C@@H]21 (racemic)	1.9	15	63	1.2	–	–	–	–	–
CN1[C@@H](Cc2c[nH]c3ccc(-n4cnnc4)cc23)C[C@@H]2CN(Cc3ccccc3)C[C@@H]21 (racemic)	0.5	6.7	96	0.9	–	–	–	–	8.5
CN(Cc1ccccc1)C[C@H]1C[C@H](Cc2c[nH]c3ccc(-n4ccnc4)cc23)N(C)C1	–	6.9	–	0.9	30	21	< 4	< 4	8.7
CN1C[C@@H](CN(C#N)Cc2ccccc2)C[C@@H]1Cc1c[nH]c2ccc(-n3ccnc3)cc12	–	6.7	–	3.3	–	–	–	–	–
CN1[C@@H](Cc2c[nH]c3ccc(-n4ccnc4)cc23)C[C@@H]2CN(Cc3ccccc3)C[C@@H]21 (racemic)	1.2	8.4	69	0.7	105	558	10	47	–
